Measured values as given in ChEMBL document CHEMBL2086314, “Synthesis and anticonvulsant activity of new N-Mannich bases derived from 3-(2-fluorophenyl)- and 3-(2-bromophenyl)-pyrrolidine-2,5-diones. Part II” (Bioorg Med Chem, 2012).
Active and inactive are the calls of the source. No cut-off for these calls is given here.

Key:
[1] = Neurotoxicity in ip dosed CF-1 albino mouse assessed as motor impairment by rotarod test; type: toxicity, organism-based; settings: in vivo
Mus musculus [2] = test: Anticonvulsant activity in ip dosed 6 Hz psychomotor-induced seizure in CF-1 albino mouse assessed as time of peak effect; type: functional
Mus musculus [3] = test: Anticonvulsant activity in CF-1 albino mouse assessed as protection against 6 Hz psychomotor seizure at 100 mg/kg, ip measured after 0.25 hrs; type: functional; settings: route intraperitoneal
Method in brief: (§1)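 6-Hz psychomotor seizure in male CF-1 mice, compound suspended in 0.5% methylcellulose/water, given ip (100 or 75 mg/kg). Corneal stimulation with 0.2 ms monopolar rectangular pulses at 6 Hz for 3 s, 32 mA, constant-current device. Protected if normal exploratory behaviour resumes within 10 s. Tested 0.25–4 h after dosing; value is mice protected out of four.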

Mus musculus [4] = test: Anticonvulsant activity in ip dosed CF-1 albino mouse assessed as protection from maximal electric shock-induced seizures measured after 4 hrs; type: functional; settings: read-out: MED
Method in brief: (§2)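 Male CF-1 mice dosed ip at 30, 100 or 300 mg/kg, suspension in 0.5% methylcellulose/water. MES: corneal electrodes primed with electrolyte containing anaesthetic, 50 mA, 60 Hz, 0.2 s. Examined 0.5 and 4 h after dosing. Value is the minimum dose protecting half or more of the animals.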

Mus musculus [5] = test: Anticonvulsant activity in ip dosed CF-1 albino mouse assessed as protection from maximal electric shock-induced seizures; type: functional
Method in brief: (§3)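 ED50 and TD50 determined in male CF-1 mice after ip dosing (0.5% methylcellulose suspension) at the previously estimated time of peak effect. MES 50 mA, 60 Hz, 0.2 s. Groups of eight, with doses varied until at least three points fell between 10–90% protection or motor impairment. Regression gives ED50/TD50 with 95% confidence intervals; PI = TD50/ED50.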

Rattus norvegicus [6] = test: Anticonvulsant activity in Sprague-Dawley rat assessed as protection from maximum electric shock-induced seizures at 30 mg/kg, po measured after 0.25 hrs; type: functional
Method in brief: (§4)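 Male Sprague–Dawley rats, four per group, given 30 mg/kg orally as a suspension in 0.5% methylcellulose/water. MES stimulus 150 mA, 60 Hz, 0.2 s via corneal electrodes. Tested at 0.25, 0.5, 1, 2 and 4 h; value is rats protected out of four.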

Rattus norvegicus [7] = test: Anticonvulsant activity in Sprague-Dawley rat assessed as protection from maximum electric shock-induced seizures at 30 mg/kg, po measured after 4 hrs; type: functional; method in brief: as §4
Rattus norvegicus [8] = test: Anticonvulsant activity in Sprague-Dawley rat assessed as protection from maximum electric shock-induced seizures at 30 mg/kg, po measured after 1 hr; type: functional; method in brief: as §4
Mus musculus [9] = test: Anticonvulsant activity in ip dosed CF-1 albino mouse assessed as protection from maximal electric shock-induced seizures measured after 0.5 hrs; type: functional; settings: read-out: MED; method in brief: as §2
Mus musculus [10] = test: Anticonvulsant activity in CF-1 albino mouse assessed as protection from maximal electric shock-induced seizures at 100 mg/kg, ip measured after 1 hr; type: functional, organism-based; design: dose 100 mg/kg
Mus musculus [11] = species: Mus musculus; test: Protective index, ratio of TD50 for CF-1 albino mouse to ED50 for CF-1 albino mouse assessed as protection from maximum electric shock-induced seizures; type: functional; method in brief: as §3
Mus musculus [12] = test: Neurotoxicity in CF-1 albino mouse assessed as motor impairment at 300 mg/kg, ip measured after 4 hrs by rotarod test; type: toxicity, organism-based; design: dose 300 mg/kg, route intraperitoneal; settings: in vivo
Method in brief: (§5)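 Rotarod neurotoxicity in male CF-1 mice given ip doses of 30, 100 or 300 mg/kg (0.5% methylcellulose suspension), examined 0.5 and 4 h after dosing. Impairment means failing to hold balance on the rod for 1 min. Value is the minimum dose causing toxicity in half or more of the animals; response comments are recorded.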

Mus musculus [13] = test: Anticonvulsant activity in CF-1 albino mouse assessed as protection from maximal electric shock-induced seizures at 100 mg/kg, ip measured after 0.25 hrs; type: functional, organism-based; design: dose 100 mg/kg
Mus musculus [14] = test: Anticonvulsant activity in CF-1 albino mouse assessed as protection against 6 Hz psychomotor seizure at 100 mg/kg, ip measured after 2 hrs; type: functional; settings: route intraperitoneal; method in brief: as §1
Mus musculus [15] = test: Anticonvulsant activity in CF-1 albino mouse assessed as protection against 6 Hz psychomotor seizure at 100 mg/kg, ip measured after 0.5 hrs; type: functional; settings: route intraperitoneal; method in brief: as §1
Rattus norvegicus [16] = test: Anticonvulsant activity in Sprague-Dawley rat assessed as protection from maximum electric shock-induced seizures at 30 mg/kg, po measured after 2 hrs; type: functional; method in brief: as §4
Mus musculus [17] = test: Anticonvulsant activity in ip dosed maximal electric shock-induced CF-1 albino mouse assessed as time of peak effect; type: functional; method in brief: as §3
Rattus norvegicus [18] = test: Neurotoxicity in Sprague-Dawley rat assessed as motor impairment at 30 mg/kg, po by rotarod test; type: toxicity, organism-based; design: dose 30 mg/kg, route oral; settings: in vivo
Method in brief: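 Male Sprague–Dawley rats, four animals, oral 30 mg/kg in 0.5% methylcellulose/water. Motor impairment on the rotarod (failure to keep balance for 1 min) assessed alongside MES at five times from 0.25 to 4 h.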

Mus musculus [19] = test: Anticonvulsant activity in CF-1 albino mouse assessed as protection against 6 Hz psychomotor seizure at 100 mg/kg, ip measured after 1 hr; type: functional; settings: route intraperitoneal; method in brief: as §1
Mus musculus [20] = test: Anticonvulsant activity in CF-1 albino mouse assessed as protection against 6 Hz psychomotor seizure at 100 mg/kg, ip measured after 4 hrs; type: functional; settings: route intraperitoneal; method in brief: as §1
Rattus norvegicus [21] = test: Anticonvulsant activity in Sprague-Dawley rat assessed as protection from maximum electric shock-induced seizures at 30 mg/kg, po measured after 0.5 hrs; type: functional; method in brief: as §4
Mus musculus [22] = test: Neurotoxicity in CF-1 albino mouse assessed as motor impairment at 300 mg/kg, ip measured after 0.5 hrs by rotarod test; type: toxicity, organism-based; design: dose 300 mg/kg, route intraperitoneal; settings: in vivo; method in brief: as §5
[23] = Neurotoxicity in po dosed Sprague-Dawley rat assessed as motor impairment measured at time of peak effect by rotarod test; type: toxicity, organism-based; settings: in vivo
Method in brief: (§6)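 Male Sprague–Dawley rats dosed orally (0.5% methylcellulose suspension). MES 150 mA, 60 Hz, 0.2 s; rotarod impairment is failure to keep balance for 1 min. Groups of eight, at the previously estimated time of peak effect, with doses varied until at least three points fell in the 10–90% range. ED50/TD50 with 95% confidence intervals from regression; PI = TD50/ED50.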

Mus musculus [24] = test: Anticonvulsant activity in CF-1 albino mouse assessed as protection from maximal electric shock-induced seizures at 300 mg/kg, ip measured after 0.5 hrs; type: functional, organism-based; design: dose 300 mg/kg; method in brief: as §2
Rattus norvegicus [25] = test: Anticonvulsant activity in po dosed Sprague-Dawley rat assessed as protection from maximum electric shock-induced seizures; type: functional; method in brief: as §6
Rattus norvegicus [26] = test: Anticonvulsant activity in po dosed maximum electric shock-induced Sprague-Dawley rat assessed as time of peak effect; type: functional; method in brief: as §6
Rattus norvegicus [27] = species: Rattus norvegicus; test: Protective index, ratio of TD50 for Sprague-Dawley rat to ED50 for Sprague-Dawley rat assessed as protection from maximum electric shock-induced seizures; type: functional; method in brief: as §6
Mus musculus [28] = test: Anticonvulsant activity in ip dosed CF-1 albino mouse assessed as protection against subcutaneous pentylenetetrazol-induced seizures measured after 0.5 hrs; type: functional; settings: read-out: MED
Method in brief: (§7)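 scPTZ test in male CF-1 mice. Compound suspended in 0.5% methylcellulose/water, ip at 30, 100 or 300 mg/kg. Pentylenetetrazole 85 mg/kg (CD97, clonic seizures lasting at least 5 s) given subcutaneously at the test time, read at 0.5 and 4 h. Value is the minimum dose protecting half or more of the animals.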

Mus musculus [29] = test: Neurotoxicity in CF-1 albino mouse assessed as inability to grasp rotarod at 300 mg/kg, ip measured after 0.5 hrs by rotarod test; type: toxicity, organism-based; design: dose 300 mg/kg, route intraperitoneal; settings: in vivo; method in brief: as §5
Mus musculus [30] = test: Neurotoxicity in CF-1 albino mouse assessed as myoclonic jerks at 300 mg/kg, ip measured after 0.5 hrs by rotarod test; type: toxicity, organism-based; design: dose 300 mg/kg, route intraperitoneal; settings: in vivo
Mus musculus [31] = test: Neurotoxicity in ip dosed CF-1 albino mouse assessed as motor impairment measured after 0.5 hrs by rotarod test; type: toxicity, organism-based; settings: in vivo; method in brief: as §5
Mus musculus [32] = test: Anticonvulsant activity in CF-1 albino mouse assessed as protection against subcutaneous pentylenetetrazol-induced seizures at 300 mg/kg, ip measured after 4 hrs; type: functional, organism-based; design: dose 300 mg/kg; method in brief: as §7

Compound	TD50 [1] [mg/kg]	Activity (Mus musculus [3]) [%]	minimal effective dose (Mus musculus [4]) [mg/kg]	ED50 (Mus musculus [5]) [mg/kg]	Activity (Rattus norvegicus [6]) [%]	Activity (Rattus norvegicus [7]) [%]	Activity (Rattus norvegicus [8]) [%]	minimal effective dose (Mus musculus [9]) [mg/kg]	Ratio TD50/ED50 (Mus musculus [11])	Activity (Mus musculus [12])	Activity (Mus musculus [14]) [%]	Activity (Mus musculus [15]) [%]	Activity (Rattus norvegicus [16]) [%]	Time (Mus musculus [17]) [h]	Activity (Rattus norvegicus [18])	Activity (Mus musculus [19]) [%]	Activity (Mus musculus [20]) [%]	Activity (Rattus norvegicus [21]) [%]	Activity (Mus musculus [22])	also measured
CC[C@@H](C(N)=O)N1CCCC1=O	> 500																			Time (Mus musculus [2]): 1 h
O=C1CC(c2ccccc2F)C(=O)N1CN1CCN(c2cccc(C(F)(F)F)c2)CC1 (racemic)	> 500	25	100	41.4	25	50	100	300	>12.09	Non-toxic	25	75	100	4	Non-toxic	0	25	100	Non-toxic	Activity (Mus musculus [10]): Active; Activity (Mus musculus [13]): Active
O=C1CC(c2ccccc2Br)C(=O)N1CN1CCN(c2ccc(F)cc2)CC1 (racemic)	466		100	79.9	25	75	25		5.83	Non-toxic			50	4	Non-toxic			25	Non-toxic	TD50 [23]: 62.4 mg/kg; Activity (Mus musculus [24]): inactive; ED50 (Rattus norvegicus [25]): 7.4 mg/kg; Time (Rattus norvegicus [26]): 4 h; Ratio TD50/ED50 (Rattus norvegicus [27]): 8.43
O=C1CC(c2ccccc2F)C(=O)N1CN1CCN(Cc2ccccc2)CC1 (racemic)		0	300					300		Non-toxic	0	25				0	0			minimal effective dose (Mus musculus [28]): 300 mg/kg; Activity (Mus musculus [29]): Toxic; Activity (Mus musculus [30]): Toxic; MTC (Mus musculus [31]): 300 mg/kg; Activity (Mus musculus [32]): inactive
